Assay [1] deals with Mycobacterium tuberculosis. As to the kind of experiment: Antimycobacterial activity against Mycobacterium tuberculosis H37Rv by agar dilution method. In kind it is functional. The method, boiled down: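 Agar dilution MIC on Middlebrook 7H11 agar supplemented with OADC, following NCCLS-like procedure; determined in duplicate.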
The next assay concerns Vero. In words: Cytotoxicity against african green monkey Vero cells after 72 hrs by MTT assay. Type of assay: cell-based. To be noted: Chlorocebus sabaeus. The method, boiled down:
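Vero monkey kidney cells exposed to compounds by serial double dilution up to 62.5 µg/mL for 72 h. Viability read from cellular MTT conversion to formazan (Cell Titer 96 non-radioactive proliferation assay); IC50 reported.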

Assay [2] can be described thus: Selectivity index, ratio of IC50 for african green monkey Vero cells to MIC for Mycobacterium tuberculosis H37Rv. In kind it is functional.
In assay [3] the test system is Mycobacterium tuberculosis. As to the kind of experiment: Antimycobacterial activity against Mycobacterium tuberculosis ATCC 35801 infected in CD1 mouse assessed as bacterial load in spleen at 25 mg/kg, ip administered 10 days postinfection for 10 days measured after 35 days of infection (Rvb=9.02 +/- 0.21 log CFU). In kind it is functional. The conditions noted are these: route intraperitoneal.

For assay [4], the system named is Mycobacterium tuberculosis. In words: Antimycobacterial activity against Mycobacterium tuberculosis ATCC 35801 infected in CD1 mouse assessed as bacterial load in lungs at 25 mg/kg, ip administered 10 days postinfection for 10 days measured after 35 days of infection (Rvb=7.99 +/- 0.16 log CFU). Type of assay: functional. To be noted: route intraperitoneal.

Converted amounts (≈) assume the structure as drawn.

Consider `Cc1ccc(C(=O)NCC2=C[C@@H]3Oc4ccccc4C(=O)C3=CN2c2ncc(Br)cc2Br)cc1`, for which, in assay [1], the MIC came out at 5.38 µM (≈ 3.13 µg/mL).

Turning to `CC1COc2c(N3CCN(C)CC3)c(F)cc3c(=O)c(C(=O)O)cn1c23` (centres undefined) [OFLOXACIN], the IC50 with Vero is > 155 µM. Inhibition of growth in assay [1] (MIC) required 2.13 µM (≈ 0.77 µg/mL). Taken in the same sequence, the figures for `O=C(NCC1=C[C@@H]2Oc3ccccc3C(=O)C2=CN1c1ncc(Br)cc1Br)c1ccc2ccccc2c1` were 101 µM and 2.52 µM (≈ 1.56 µg/mL). Regarding `Cc1cccnc1N1C=C2C(=O)c3ccccc3O[C@H]2C=C1CNC(=O)COc1ccccc1`, the MIC in assay [1] worked out at 13.8 µM (≈ 6.25 µg/mL). With `O=C(NCC1=C[C@@H]2Oc3ccccc3C(=O)C2=CN1c1ncc(Br)cc1Br)c1cccc(Cl)c1`, in the assay on Vero, the IC50 came out at 104 µM. This compound also had an MIC in assay [1] of 5.2 µM (≈ 3.13 µg/mL). As for `O=C(NCC1=C[C@@H]2Oc3ccccc3C(=O)C2=CN1c1ncc(Br)cc1Br)c1ccccc1`, inhibition of growth in assay [1] (MIC) required 11 µM (≈ 6.25 µg/mL). In the case of `Cc1cccnc1N1C=C2C(=O)c3ccccc3O[C@H]2C=C1CNC(=O)c1ccc(F)cc1`, the concentration for half-maximal inhibition (IC50) in the assay on Vero was > 142 µM. Inhibition of growth in assay [1] (MIC) required 7.09 µM (≈ 3.13 µg/mL). On to `Cc1cccnc1N1C=C2C(=O)c3ccccc3O[C@H]2C=C1CNC(=O)c1cccc(Cl)c1`, for which the IC50 in the assay on Vero was > 136 µM. The same compound yielded a minimal inhibitory concentration (MIC) in assay [1] of 1.7 µM (≈ 0.778 µg/mL). Taken in the same sequence, the figures for `Cc1cccnc1N1C=C2C(=O)c3ccccc3O[C@H]2C=C1CNC(=O)c1ccc2ccccc2c1` were 142 µM and 0.84 µM (≈ 0.398 µg/mL). Consider `CCc1ccc(C(=O)NCC2=C[C@@H]3Oc4ccccc4C(=O)C3=CN2c2ncccc2C)cc1`, for which the “Selectivity Index” value in assay [2] is 629. Also, in the assay with Vero, the IC50 is > 138 µM. Moreover, the log10cfu in assay [3] was 6.08; in assay [4], 6.88. Besides, 0.22 µM (≈ 0.0993 µg/mL) was the least that counted as inhibitory in assay [1] (MIC). `Cc1ccc2ccc(C(=O)NCC3=C[C@@H]4Oc5ccccc5C(=O)C4=CN3c3ncccc3C)cc2c1`: the IC50 with Vero was > 128 µM. In assay [1], this compound came in with an MIC of 0.41 µM (≈ 0.2 µg/mL). For the compound `O=C(NCC1=C[C@@H]2Oc3ccccc3C(=O)C2=CN1c1ncc(Br)cc1Br)c1ccc(Cl)cc1`, in the assay with Vero, the IC50 was > 104 µM. Moreover, the minimum inhibitory concentration (MIC) in assay [1] was 2.95 µM (≈ 1.77 µg/mL). Compound `O=C(COc1ccccc1)NCC1=C[C@@H]2Oc3ccccc3C(=O)C2=CN1c1ncc(Br)cc1Br` had an MIC in assay [1] of 10.5 µM (≈ 6.25 µg/mL).

Take `CC[C@@H](CO)NCCN[C@@H](CC)CO` [ETHAMBUTOL]: the IC50 in the assay on Vero is > 306 µM. The same compound yielded an MIC in assay [1] of 7.63 µM (≈ 1.56 µg/mL). Taken in the same sequence, the figures for `Cc1ccc2ccc(C(=O)NCC3=C[C@@H]4Oc5ccccc5C(=O)C4=CN3c3ncc(Br)cc3Br)cc2c1` were 99 µM and 1.23 µM (≈ 0.777 µg/mL). Taken in the same sequence, the figures for `Cc1ccc(C(=O)NCC2=C[C@@H]3Oc4ccccc4C(=O)C3=CN2c2ncccc2C)cc1` were > 143 µM and 1.78 µM (≈ 0.779 µg/mL). Turning to `Cc1cccnc1N1C=C2C(=O)c3ccccc3O[C@H]2C=C1CNC(=O)c1ccccc1`, the IC50 with Vero was > 148 µM. Besides, in assay [1], the lowest concentration to inhibit growth (MIC) was 7.36 µM (≈ 3.12 µg/mL). On to `O=C(NCC1=C[C@@H]2Oc3ccccc3C(=O)C2=CN1c1ncc(Br)cc1Br)c1ccc(F)cc1`, for which the minimal inhibitory concentration (MIC) in assay [1] worked out at 10.7 µM (≈ 6.24 µg/mL). On to `CCc1ccc(C(=O)NCC2=C[C@@H]3Oc4ccccc4C(=O)C3=CN2c2ncc(Br)cc2Br)cc1`, for which, in the assay with Vero, the IC50 was determined as 105 µM. For the same compound, in assay [1], the lowest concentration to inhibit growth (MIC) was 2.6 µM (≈ 1.55 µg/mL).

In the assay with Vero, `O=C(NCC1=C[C@@H]2Oc3ccccc3C(=O)C2=CN1c1ncc(Br)cc1Br)c1ccc(Cl)c(Cl)c1` displayed an IC50 of 50.7 µM. The compound also registered an MIC in assay [1] of 9.82 µM (≈ 6.25 µg/mL). Taken in the same sequence, the figures for `CO[C@H]1/C=C/O[C@@]2(C)Oc3c(C)c(O)c4c(O)c(c(/C=N/N5CCN(C)CC5)c(O)c4c3C2=O)NC(=O)/C(C)=C\C=C\[C@H](C)[C@H](O)[C@@H](C)[C@@H](O)[C@@H](C)[C@H](OC(C)=O)[C@@H]1C` [RIFAMPIN] were > 75.9 µM and 0.12 µM (≈ 0.0988 µg/mL). Turning to `COc1ccc(C(=O)NCC2=C[C@@H]3Oc4ccccc4C(=O)C3=CN2c2ncc(Br)cc2Br)cc1`, in assay [1], 10.5 µM (≈ 6.25 µg/mL) was the least that counted as inhibitory (MIC). On to `COc1ccc(C(=O)NCC2=C[C@@H]3Oc4ccccc4C(=O)C3=CN2c2ncccc2C)cc1`, for which the IC50 in the assay on Vero is > 138 µM. Further, in assay [1], it took 1.72 µM (≈ 0.78 µg/mL) to inhibit growth (MIC). On the same counts, the results for `Cc1cccnc1N1C=C2C(=O)c3ccccc3O[C@H]2C=C1CNC(=O)c1ccc(Cl)cc1` are 136 µM and 1.7 µM (≈ 0.778 µg/mL). In the case of `NNC(=O)c1ccncc1` [ISONIAZID], the IC50 in the assay on Vero was > 456 µM. The log10cfu in assay [3] was 4.71; in assay [4], 5.86. For the same compound, the MIC in assay [1] was 0.36 µM (≈ 0.0494 µg/mL).

The values are drawn from ChEMBL document CHEMBL1154729, “Discovery of novel antitubercular 2,10-dihydro-4aH-chromeno[3,2-c]pyridin-3-yl derivatives” (Eur J Med Chem, 2010).
